APP 5'UTR act = activates APP 5'UTR luciferase reporter. SH-SY5Y APP 5'UTR luciferase reporter, luminescence; zero percent = DMSO vehicle wells. activation, % at 2 µM. actives 1% (n = 190,000);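 active means activation above a set limit, based on mean plus 3 SD of controls, cut at about 140% in these data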
NF-kB neuron act = NF-kB expression increase, human neuronal cells. NF-kB reporter expression; hits give high values. actives 1.6% (n = 190,000). fold change at 12.5 µM. AID 1239; in the data active means fold change above about 3.3
STAT3 act = increases IL-6 driven STAT3 reporter signal. activation (% of control), % at 5.6 µM. actives 0.91% (n = 190,000). U3A cells, IL-6 STAT3-luciferase reporter, luminescence; 100% = signal with IL-6 EC80 alone. AID 871;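 active means activation above the screen-wide mean of compound activation plus 3 SD, cut at about 130% in these data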
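System – human U3A cells carrying STAT3-luciferase construct · Probe or stimulus – Interleukin-6, 33 ng/mL · Schedule – compound 1 h, then IL-6 6 h at 37 °C · Signal – luminescence from STAT3-driven luciferase reporter · Evaluation – percent of IL-6-only median luminescence · Benchmarks – IL-6-only high control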
STAT1 blocker = reduces IFN-gamma driven STAT1 reporter signal; NIH 3T3 STAT1-luciferase reporter, luminescence; inhibition, % at 5.5 µM; actives 0.35% (n = 200,000); AID 920;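 active means inhibition above a set limit, the mean inhibition across all tested compounds plus 3 SD, cut at about 34% in these data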
STAT1 act = increases IFN-gamma driven STAT1 reporter signal; NIH 3T3 STAT1-luciferase reporter, luminescence; 100% = IFN-gamma alone, no compound; activation (% of control), % at 5.5 µM; actives 2.6% (n = 200,000); AID 932;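 active means activation above the screen-wide mean activation plus 3 SD, cut at about 130% in these data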
STAT3 inh = inhibitors of IL-6 induced STAT3 signaling; U3A cells, IL-6 STAT3-luciferase reporter, luminescence; host cell line lacks STAT1; inhibition, % at 5.5 µM; actives 0.89% (n = 190,000); AID 862;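 active means inhibition above the mean inhibition across all screened compounds plus 3 SD, cut at about 44% in these data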
Numbers stand for hits; . = inactive; / = no result given. Rows were chosen to be rich in hits. Some 4.9% of all compounds tested hit in one or more screens of this group.

SMILES	APP 5'UTR act	NF-kB neuron act	STAT3 act	STAT1 blocker	STAT1 act	STAT3 inh
Fc1ccc(Nc2nc(-c3cccnc3)cs2)cc1	.	3.62	157.0	.	136.3	.
COCCSc1ccccc1C(=O)Nc1ccc2c(c1)OCCO2	.	.	.	.	.	.
O=C(/C=C/c1c[nH]c2ccccc12)c1ccccc1	.	9.9	.	.	136	.
Cc1ccc(O)c(-c2cc(-c3ccccc3C)[nH]n2)c1	.	.	.	.	.	.
CCOc1ccc(OCc2cccc(C(=O)N/N=C/c3cccnc3)c2)cc1	.	.	.	62.3	.	95.5
COCCNC(=O)c1ccccc1NC(=O)Cc1ccccc1	.	.	.	.	.	.
Cc1ccc(CNC(=S)N2CCOCC2)cc1	.	.	.	.	.	.
CN(C)c1ccc(/C=N/N=C2/NC(=O)/C(=C/c3ccc([N+](=O)[O-])cc3)S2)cc1	.	.	.	35	.	.
N/C(=N\OC(=O)c1cccc(Cl)c1)c1cccnc1	.	.	.	.	.	.
CCOc1ccc(OCc2cccc(C(=O)O)c2)cc1	/	12.2	/	/	/	/
Cc1ccc(O)c(NC(=O)c2ccco2)c1	.	.	.	.	.	.
CN(C)c1ccc(/C=C/c2ccc3c4ccccc4ccc3[n+]2-c2ccccc2)cc1	.	.	.	46.2	.	80.8
O=C(Nc1ccc(N2CCOCC2)c(Cl)c1)c1ccccc1F	.	5.11	.	.	137.5	.
CN(C)S(=O)(=O)c1cccc(-c2nnc(SCCNCCO)n2-c2ccc(F)cc2)c1	.	.	.	.	.	.
COc1ccc(NC(=O)c2c(Cl)n(C)c3ccccc23)cc1	.	.	144.0	.	.	.
CCc1n[n+](CC(=O)c2ccccc2)c(N)s1	141.5	.	.	59.0	.	64.7
Cc1ccc(C(=O)NCC(=O)OCC(=O)Nc2ccccc2[N+](=O)[O-])cc1	.	.	.	.	.	.
O=Cc1ccnc(-c2ccc(OC(=O)c3ccco3)cc2)n1	.	.	.	.	.	.
CCC(=O)NC(c1ccccc1OC)c1ccc2cccnc2c1O (stereo not drawn)	.	6.9	.	.	.	.
Cc1ccc(/C=c2/sc3n(c2=O)CCCN=3)o1	.	.	.	.	129	.
O=C(NCc1cccnc1)C1COc2ccccc2O1 (stereo not drawn)	.	.	.	.	.	.
CCn1ccc(C(=O)Nc2ccc(Cl)cn2)n1	/	.	.	.	131	.
CCCc1nnc(NC(=O)c2cccc(OC)c2)s1	.	.	.	.	134	.
O=C(NC(=S)NC1CCCCCC1)c1cncc(Br)c1	.	.	.	.	141.2	.
O=C(NC(=S)Nc1ncc(Br)cc1Br)c1cncc(Br)c1	.	.	.	.	.	.
SMILES	APP 5'UTR act	NF-kB neuron act	STAT3 act	STAT1 blocker	STAT1 act	STAT3 inh
Cn1c(=O)cc(SCC(=O)NCCC2=CCCCC2)c2cc(Cl)ccc21	.	.	.	.	.	.
CCCCCCCCC(=O)Nc1cc(C)ccc1OC	.	.	.	.	.	.
CC(=O)c1sc(Nc2cccc(C)c2)nc1C	.	.	.	.	.	.
O=C(NCC1OCCc2ccccc21)c1ccc(NC(=O)c2cccc(Br)c2)cc1 (stereo not drawn)	.	.	.	.	.	.
CCCN1CCN(C(=O)c2cc(COc3ccc4ncccc4c3)on2)CC1	.	.	.	.	.	.
Cc1ccc2nc(NC(=O)CCCC(=O)O)sc2c1	.	.	.	51	.	80
CCCN(CCC)CCCNC(=O)CN1C(=O)CSc2ccc(S(=O)(=O)N3CCOCC3)cc21	.	.	.	.	.	.
COc1cc(Cl)cc(/C=C/c2ccc3ccccc3n2)c1OC(C)=O	154.6	.	.	.	.	.
Cc1cccn2cc(-c3cccc(NC(=O)c4cccs4)c3)nc12	.	.	.	.	131	.
CCOC(=O)Nc1nc(-c2ccc(Cl)cc2Cl)cs1	.	.	.	.	.	.
Cc1ccccc1/C=N\NC(=O)c1ccccc1-n1cccc1	.	.	.	.	.	.
O=C(O)c1ccc(Cl)c(S(=O)(=O)Nc2cccc(C(=O)Nc3cccc(C(F)(F)F)c3)c2)c1	.	.	.	.	.	.
CCCC(=O)Nc1sc2c(c1C#N)CCCCC2	.	3.9	.	.	.	.
COc1ccc(N2C(=O)CCC2=O)c(OC)c1	.	.	.	.	140	.
CN=C1S/C(=C\c2cn(C(C)=O)nc2-c2ccccc2)C(=O)N1C	.	/	.	.	.	.
c1ccc(OCCOc2ncnc3ccccc23)cc1	.	.	.	.	133	.
CC(C)C1=Nc2cccc3cccc(c23)N1	.	.	.	.	.	.
Fc1c(F)c(F)c(N/N=C/c2c[nH]c3ccccc23)c(F)c1F	.	12.6	.	.	.	.
COC(=O)c1ccc(NN=Nc2ccc(C)cc2)cc1	.	.	.	.	137	.
CC(C)(C)c1ccc(C(=O)N2CCN(CCNC(=O)C(=O)NCc3ccccc3)CC2)cc1	.	.	.	.	.	.
COc1ccc(O)c(C(=O)CC(=O)c2ccccc2C)c1	.	.	.	.	145.1	.
O=C(/C=C\Nc1cccc(F)c1)c1cccs1	188.6	7.68	.	.	149.1	.
O=C(Nc1ccc(N2CCOCC2)c(Cl)c1)c1ccco1	.	3.44	.	.	148.6	.
CCOc1ccc(-c2csc(/C(C#N)=C\c3ccc(O)c([N+](=O)[O-])c3)n2)cc1	.	.	.	.	.	.
CCOc1ccc(-c2nnc3n2N=C(c2ccc(OC)cc2)CS3)cc1	.	.	.	.	.	.
SMILES	APP 5'UTR act	NF-kB neuron act	STAT3 act	STAT1 blocker	STAT1 act	STAT3 inh
Cc1cccc(NC(=O)c2ccc3ccccc3n2)c1C	211	9.1	142	.	134	.
O=C(c1cccn(Cc2ccc(Cl)c(Cl)c2)c1=O)N1CCOCC1	.	.	.	.	.	.
Oc1ccc(NCc2cccc(OCc3ccc(F)cc3)c2)cc1	.	.	.	.	129	.
CCN(Cc1ccncc1)C(=O)c1ccc2c(c1)S(=O)(=O)c1ccccc1C2=O	.	.	.	.	.	.
COc1ccc(OCCOC(=O)c2[nH]c(C)c(C(C)=O)c2C)cc1	.	5.8	.	.	.	.
COc1ccc(C(=O)NN(C)c2nc(-c3ccccc3)nnc2C(F)(F)F)cc1	.	.	.	.	.	.
O=C(O)C1=C[C@@H](C2CCCCC2)C[C@@H](OCc2ccc(CO)cc2)O1	.	.	/	.	.	/
CC(C)N1CCc2c(sc(NC(=S)NC(=O)c3ccccc3)c2C#N)C1	.	.	.	.	134	.
O=C(Nc1nc2ccccc2s1)c1cnccn1	.	4	.	.	.	.
CC1(C)CC(=O)C/C(=N/Nc2nc3ccccc3s2)C1	.	.	.	.	.	.

Screening results as filed in PubChem BioAssay.
